pIC50: −log10 of the molar value. Activity calls are given as the source filed them. No cut-off for these calls is given here.
Key:
[1] = AUC (24 hrs) in rat at 10 mg/kg, po; type: ADME, organism-based; set-up: time < 24 hr, dose 10 mg/kg, route oral; settings: plasma
[2] = target: T1, Bifunctional epoxide hydrolase 2 (Homo sapiens, UniProt P34913); experiment: Inhibition of human soluble epoxide hydrolase
T1 sequence (P34913 whole entry): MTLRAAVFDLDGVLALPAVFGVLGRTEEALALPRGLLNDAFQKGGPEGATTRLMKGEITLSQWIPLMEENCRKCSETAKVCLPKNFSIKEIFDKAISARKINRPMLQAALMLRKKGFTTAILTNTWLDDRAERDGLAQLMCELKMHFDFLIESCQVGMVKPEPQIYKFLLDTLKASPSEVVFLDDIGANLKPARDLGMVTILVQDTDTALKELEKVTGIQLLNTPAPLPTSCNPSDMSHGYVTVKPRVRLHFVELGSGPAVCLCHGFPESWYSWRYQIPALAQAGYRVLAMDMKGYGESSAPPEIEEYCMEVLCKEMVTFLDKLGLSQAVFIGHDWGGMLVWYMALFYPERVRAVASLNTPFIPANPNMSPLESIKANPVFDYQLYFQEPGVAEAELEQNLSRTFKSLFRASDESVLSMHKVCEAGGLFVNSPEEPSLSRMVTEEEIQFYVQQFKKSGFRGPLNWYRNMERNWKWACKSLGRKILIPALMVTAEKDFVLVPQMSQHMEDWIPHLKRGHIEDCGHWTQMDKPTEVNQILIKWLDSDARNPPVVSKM

[3] = target: T1, Bifunctional epoxide hydrolase 2; type: cell-based, HUVEC
[4] = target: Voltage-gated inwardly rectifying potassium channel KCNH2 (Homo sapiens, UniProt Q12809); experiment: Inhibition of human ERG by patch clamp analysis
How it was run: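 hERG inhibition measured by high-throughput patch clamp; percent inhibition at 30 µM.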

Cytochrome P450 1A2 = target: T2, Cytochrome P450 1A2 (Homo sapiens, UniProt P05177); experiment: Inhibition of CYP1A2; type: ADME
T2 sequence (P05177 whole entry): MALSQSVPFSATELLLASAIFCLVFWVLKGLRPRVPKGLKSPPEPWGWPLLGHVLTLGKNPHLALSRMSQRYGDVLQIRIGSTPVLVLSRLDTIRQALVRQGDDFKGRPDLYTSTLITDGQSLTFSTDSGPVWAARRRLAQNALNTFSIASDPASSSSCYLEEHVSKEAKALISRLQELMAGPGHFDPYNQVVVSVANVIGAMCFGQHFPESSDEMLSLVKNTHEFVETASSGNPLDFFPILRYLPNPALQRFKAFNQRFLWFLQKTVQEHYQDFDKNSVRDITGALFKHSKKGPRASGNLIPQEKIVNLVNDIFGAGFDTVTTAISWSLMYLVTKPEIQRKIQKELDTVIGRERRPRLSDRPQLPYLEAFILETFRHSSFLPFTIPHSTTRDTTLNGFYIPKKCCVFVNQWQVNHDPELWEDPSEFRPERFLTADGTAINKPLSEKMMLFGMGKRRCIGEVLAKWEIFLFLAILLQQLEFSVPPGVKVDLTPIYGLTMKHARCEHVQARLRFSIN

Cytochrome P450 2B6 = target: T3, Cytochrome P450 2B6 (Homo sapiens, UniProt P20813); experiment: Inhibition of CYP2B6; type: ADME
T3 sequence (P20813 whole entry): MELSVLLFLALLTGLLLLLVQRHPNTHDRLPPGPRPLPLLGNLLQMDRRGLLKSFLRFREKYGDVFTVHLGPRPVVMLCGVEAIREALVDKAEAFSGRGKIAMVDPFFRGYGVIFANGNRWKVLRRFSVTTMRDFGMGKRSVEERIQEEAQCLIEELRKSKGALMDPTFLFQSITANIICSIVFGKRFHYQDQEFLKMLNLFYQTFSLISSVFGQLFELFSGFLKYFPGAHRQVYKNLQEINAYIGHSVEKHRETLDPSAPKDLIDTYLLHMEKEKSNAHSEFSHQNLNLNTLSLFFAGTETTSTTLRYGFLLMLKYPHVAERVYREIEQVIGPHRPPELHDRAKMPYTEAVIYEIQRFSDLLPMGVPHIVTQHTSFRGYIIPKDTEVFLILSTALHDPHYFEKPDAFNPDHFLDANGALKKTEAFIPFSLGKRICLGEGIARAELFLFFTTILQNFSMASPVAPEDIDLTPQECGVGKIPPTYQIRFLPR

Cytochrome P450 2C9 = Cytochrome P450 2C9 (Homo sapiens, UniProt P11712); experiment: Inhibition of CYP2C9; type: ADME
Cytochrome P450 2C19 = Cytochrome P450 2C19 (Homo sapiens, UniProt P33261); experiment: Inhibition of CYP2C19; type: ADME
Cytochrome P450 3A4 = Cytochrome P450 3A4 (Homo sapiens, UniProt P08684); experiment: Inhibition of CYP3A4; type: ADME
[5] = Oral bioavailability in cynomolgus monkey; type: ADME, organism-based, Macaca fascicularis; settings: in vivo
[6] = Oral bioavailability in rat; type: ADME, organism-based; settings: in vivo
Rattus norvegicus [7] = experiment: Antihypertensive activity against spontaneously hypertensive rat assessed as decrease in mean blood pressure at 100 mg/kg, po; type: functional, organism-based; set-up: dose 100 mg/kg
Mus musculus [8] = experiment: Antidiabetic activity in diet induced obese mouse assessed as reduction in maximal glucose excursion at 100 mg/kg, po BID for 4 weeks; type: functional, organism-based; set-up: dose 100 mg/kg
How it was run: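 Male C57BL/6 mice fed 45% fat diet plus high fructose corn syrup (0.42 kcal/mL) for 6 weeks beforehand and throughout. Oral gavage BID for 12 weeks. After 4 weeks, intraperitoneal glucose 2 g/kg given 4 h post-dose.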

Rattus norvegicus [9] = experiment: Antihypertensive activity against AngII-induced hypertension in telemetered rat assessed as decrease in systolic blood pressure at 50 mg/kg, po; settings: Artery, read-out: INH
Rattus norvegicus [10] = experiment: Antihypertensive activity against AngII-induced hypertension in telemetered rat assessed as decrease in diastolic blood pressure at 50 mg/kg, po; type: functional, organism-based; set-up: dose 50 mg/kg; settings: Artery
How it was run: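 Sprague–Dawley rats made hypertensive by continuous AngII infusion, 65 ng/min. Dosed orally twice daily as a suspension in 0.5% carboxymethylcellulose, 0.1% Tween 80. Systolic and diastolic pressure recorded continuously by telemetry and compared against vehicle control.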

Mus musculus [11] = experiment: Inhibition of soluble epoxide hydrolase in diet induced obese mouse assessed as inhibition of EET hydrolysis at 100 mg/kg, po BID for 12 weeks measured 7 hrs post last dose

Sequence of Voltage-gated inwardly rectifying potassium channel KCNH2 (Q12809 whole entry): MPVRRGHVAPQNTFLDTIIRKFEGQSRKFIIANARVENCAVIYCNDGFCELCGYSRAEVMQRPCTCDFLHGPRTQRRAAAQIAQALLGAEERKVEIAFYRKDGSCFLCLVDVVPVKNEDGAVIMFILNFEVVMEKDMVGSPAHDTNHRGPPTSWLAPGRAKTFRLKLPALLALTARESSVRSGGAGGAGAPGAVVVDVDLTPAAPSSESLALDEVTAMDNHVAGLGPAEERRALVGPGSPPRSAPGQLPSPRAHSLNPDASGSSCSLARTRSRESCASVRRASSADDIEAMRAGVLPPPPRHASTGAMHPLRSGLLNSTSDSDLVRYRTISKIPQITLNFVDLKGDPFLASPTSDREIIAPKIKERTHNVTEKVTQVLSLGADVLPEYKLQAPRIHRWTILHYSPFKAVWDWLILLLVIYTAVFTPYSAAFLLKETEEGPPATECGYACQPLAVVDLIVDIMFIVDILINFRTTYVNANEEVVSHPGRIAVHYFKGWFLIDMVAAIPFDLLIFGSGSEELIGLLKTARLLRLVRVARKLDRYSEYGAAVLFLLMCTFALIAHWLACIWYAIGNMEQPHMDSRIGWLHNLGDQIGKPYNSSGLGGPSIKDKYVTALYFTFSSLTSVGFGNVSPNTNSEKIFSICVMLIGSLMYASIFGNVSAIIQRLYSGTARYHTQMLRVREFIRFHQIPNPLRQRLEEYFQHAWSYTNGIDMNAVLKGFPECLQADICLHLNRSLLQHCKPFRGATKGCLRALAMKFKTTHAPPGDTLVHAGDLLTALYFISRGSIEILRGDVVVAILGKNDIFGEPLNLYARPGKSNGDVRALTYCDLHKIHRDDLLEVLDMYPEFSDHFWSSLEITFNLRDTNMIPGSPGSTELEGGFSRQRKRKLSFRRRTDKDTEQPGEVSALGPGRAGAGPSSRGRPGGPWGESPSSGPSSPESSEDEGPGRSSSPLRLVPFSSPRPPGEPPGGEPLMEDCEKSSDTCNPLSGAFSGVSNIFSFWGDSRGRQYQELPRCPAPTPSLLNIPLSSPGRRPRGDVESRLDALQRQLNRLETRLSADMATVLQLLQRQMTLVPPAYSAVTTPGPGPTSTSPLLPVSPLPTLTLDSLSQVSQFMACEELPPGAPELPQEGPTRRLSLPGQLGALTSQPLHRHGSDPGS
Sequence of Cytochrome P450 2C19 (P33261 whole entry): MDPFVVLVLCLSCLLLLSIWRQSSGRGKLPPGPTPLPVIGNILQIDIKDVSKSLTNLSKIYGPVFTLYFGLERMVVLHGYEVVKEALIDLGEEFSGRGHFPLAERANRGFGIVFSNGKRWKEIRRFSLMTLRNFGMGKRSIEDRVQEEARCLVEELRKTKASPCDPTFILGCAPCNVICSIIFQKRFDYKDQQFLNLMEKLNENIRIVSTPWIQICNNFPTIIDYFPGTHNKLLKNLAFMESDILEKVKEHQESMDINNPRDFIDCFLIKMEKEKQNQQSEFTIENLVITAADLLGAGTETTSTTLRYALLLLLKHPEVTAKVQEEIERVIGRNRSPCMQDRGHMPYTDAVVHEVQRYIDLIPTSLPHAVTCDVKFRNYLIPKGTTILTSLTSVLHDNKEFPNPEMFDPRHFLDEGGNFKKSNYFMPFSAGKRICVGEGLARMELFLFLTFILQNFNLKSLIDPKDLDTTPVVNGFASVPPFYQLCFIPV
Sequence of Cytochrome P450 2C9 (P11712 whole entry): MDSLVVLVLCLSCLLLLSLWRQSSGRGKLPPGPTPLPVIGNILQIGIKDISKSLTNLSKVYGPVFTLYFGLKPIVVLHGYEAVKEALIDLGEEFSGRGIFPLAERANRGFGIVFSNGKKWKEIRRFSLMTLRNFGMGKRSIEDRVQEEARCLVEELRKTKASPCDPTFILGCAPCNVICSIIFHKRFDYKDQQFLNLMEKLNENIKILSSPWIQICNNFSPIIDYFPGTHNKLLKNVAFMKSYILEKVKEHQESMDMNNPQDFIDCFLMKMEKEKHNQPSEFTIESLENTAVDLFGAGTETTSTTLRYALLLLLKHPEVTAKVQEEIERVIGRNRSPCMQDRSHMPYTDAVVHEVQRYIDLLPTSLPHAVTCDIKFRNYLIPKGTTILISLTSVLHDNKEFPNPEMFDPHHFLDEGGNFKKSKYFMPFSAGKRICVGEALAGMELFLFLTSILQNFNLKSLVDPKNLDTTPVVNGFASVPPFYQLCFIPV
Sequence of Cytochrome P450 3A4 (P08684 whole entry): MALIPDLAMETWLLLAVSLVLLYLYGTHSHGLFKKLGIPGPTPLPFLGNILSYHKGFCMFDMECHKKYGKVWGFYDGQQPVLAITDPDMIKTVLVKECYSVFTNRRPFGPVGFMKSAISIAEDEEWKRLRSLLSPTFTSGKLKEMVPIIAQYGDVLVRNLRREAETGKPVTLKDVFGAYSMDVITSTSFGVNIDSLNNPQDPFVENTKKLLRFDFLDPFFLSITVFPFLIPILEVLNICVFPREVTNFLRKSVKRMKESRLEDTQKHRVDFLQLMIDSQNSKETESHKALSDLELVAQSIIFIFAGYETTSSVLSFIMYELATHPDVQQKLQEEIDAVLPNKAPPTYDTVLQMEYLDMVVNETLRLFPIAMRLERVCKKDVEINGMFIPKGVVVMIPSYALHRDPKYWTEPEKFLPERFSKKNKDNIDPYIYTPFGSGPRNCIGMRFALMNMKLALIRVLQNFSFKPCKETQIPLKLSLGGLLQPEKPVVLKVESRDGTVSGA

| SMILES | AUC at 24 h [1] [ng·h/mL] | pIC50 [2] | pIC50 [3] | inhibition (INH) [4] [%] | further results |
| --- | --- | --- | --- | --- | --- |
| CS(=O)(=O)N1CCC(NC(=O)Nc2ccc(C(F)(F)F)cc2)CC1 | 6850 |  |  |  |  |
| CC(=O)N1CCC(NC(=O)NC2CCC(F)(F)CC2)CC1 |  | 6.73 |  |  |  |
| O=C(NC1CCCCC1)NC1CCN(C(=O)c2ccccn2)CC1 | 8320 | 8.19 | 7.17 | 3.4 |  |
| CC(=O)N1CCC(NC(=O)NC2CCCCCC2)CC1 | 7840 | 9.10 | 7.57 | 9 |  |
| CS(=O)(=O)N1CCC(NC(=O)NC23CC4CC(CC(C4)C2)C3)CC1 | 640 | 8.72 | 8.41 | -2.8 |  |
| CC(=O)N1CCC(NC(=O)NC2C3CCC2CC3)CC1 (stereo not given) |  | 7.85 | 6.92 |  |  |
| CC(=O)N1CCC(NC(=O)NC2CCCCC2)CC1 |  | 7.54 |  |  |  |
| CC(=O)N1CCC(NC(=O)NC2CCC(C)(C)CC2)CC1 |  | 8.22 | 7.42 | 0.8 |  |
| CC(=O)N1CCC(NC(=O)Nc2ccc(C(F)(F)F)cc2)CC1 | 13100 |  |  |  |  |
| CC(=O)N1CCC(NC(=O)NC2CC3(C)CCC2CC3)CC1 (stereo not given) | 1480 | 7.60 | 6.52 |  |  |
| CC(C)S(=O)(=O)N1CCC(NC(=O)Nc2ccc(OC(F)(F)F)cc2)CC1 | 7300 |  | 7.19 | 11 |  |
| CC(=O)N1CCC(NC(=O)NC23CC4CC(CC(C4)C2)C3)CC1 [AR9281] | 720 |  |  | < 8 | inhibition (INH) (Cytochrome P450 1A2): Not Active; inhibition (INH) (Cytochrome P450 2B6): Not Active; inhibition (INH) (Cytochrome P450 2C9): Not Active; inhibition (INH) (Cytochrome P450 2C19): Not Active; inhibition (INH) (Cytochrome P450 3A4): Not Active; bioavailability [5]: 25%; bioavailability [6]: 100%; Activity (Rattus norvegicus [7]): inactive; Activity (Mus musculus [8]): Active; inhibition in vivo at 50 mg/kg (Rattus norvegicus [9]): 8%; Activity (Rattus norvegicus [10]): Active; Activity (Mus musculus [11]): Active |
| CC(=O)N1CCC(NC(=O)NC23CC4(F)CC(F)(CC(F)(C4)C2)C3)CC1 |  | 6.92 |  |  |  |
| O=C(Nc1ccc(OC(F)(F)F)cc1)NC1CCN(C(=O)c2cccnc2)CC1 | 11300 |  | 8.17 | 57 |  |
| CC(=O)N1CCC(NC(=O)NC2CCC(C(C)(C)C)CC2)CC1 (stereo not given) | 1780 | 7.89 | 6.57 | 7 |  |
| CC(C)S(=O)(=O)N1CCC(NC(=O)Nc2ccc(C(F)(F)F)cc2)CC1 | 5890 |  |  | 13 |  |
| CC(=O)N1CCC(NC(=O)NC23CC4CC(F)(CC(F)(C4)C2)C3)CC1 |  | 7.24 |  |  |  |
| CC(=O)N1CCC(NC(=O)Nc2cccc(C(F)(F)F)c2)CC1 | 19600 |  | 6.65 | 10 |  |

— ChEMBL document CHEMBL1667772 (Bioorg Med Chem Lett, 2011)
